The list is not random: actives were taken first. Their share in the collection is about 2.3%.
TRPC6 inhibitor: mouse TRPC6 channel inhibitors, primary screen, cell-based, HEK293, membrane potential dye | Short transient receptor potential channel 6 (Mus musculus), Q61143 | ACh-evoked depolarization; stronger effect = lower value | B-score at 10 µM | 310,000 compounds, 1.1% hits | AID 2553, 2010;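 active = B-score under library mean minus 3 SD, initial fluorescence not abnormally high, positive integrated signal ratio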;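 also: B-score derived from integrated fluorescence ratio over the kinetic read; more negative B-score means stronger inhibition of depolarization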
Target sequence (Q61143 whole entry, looked up): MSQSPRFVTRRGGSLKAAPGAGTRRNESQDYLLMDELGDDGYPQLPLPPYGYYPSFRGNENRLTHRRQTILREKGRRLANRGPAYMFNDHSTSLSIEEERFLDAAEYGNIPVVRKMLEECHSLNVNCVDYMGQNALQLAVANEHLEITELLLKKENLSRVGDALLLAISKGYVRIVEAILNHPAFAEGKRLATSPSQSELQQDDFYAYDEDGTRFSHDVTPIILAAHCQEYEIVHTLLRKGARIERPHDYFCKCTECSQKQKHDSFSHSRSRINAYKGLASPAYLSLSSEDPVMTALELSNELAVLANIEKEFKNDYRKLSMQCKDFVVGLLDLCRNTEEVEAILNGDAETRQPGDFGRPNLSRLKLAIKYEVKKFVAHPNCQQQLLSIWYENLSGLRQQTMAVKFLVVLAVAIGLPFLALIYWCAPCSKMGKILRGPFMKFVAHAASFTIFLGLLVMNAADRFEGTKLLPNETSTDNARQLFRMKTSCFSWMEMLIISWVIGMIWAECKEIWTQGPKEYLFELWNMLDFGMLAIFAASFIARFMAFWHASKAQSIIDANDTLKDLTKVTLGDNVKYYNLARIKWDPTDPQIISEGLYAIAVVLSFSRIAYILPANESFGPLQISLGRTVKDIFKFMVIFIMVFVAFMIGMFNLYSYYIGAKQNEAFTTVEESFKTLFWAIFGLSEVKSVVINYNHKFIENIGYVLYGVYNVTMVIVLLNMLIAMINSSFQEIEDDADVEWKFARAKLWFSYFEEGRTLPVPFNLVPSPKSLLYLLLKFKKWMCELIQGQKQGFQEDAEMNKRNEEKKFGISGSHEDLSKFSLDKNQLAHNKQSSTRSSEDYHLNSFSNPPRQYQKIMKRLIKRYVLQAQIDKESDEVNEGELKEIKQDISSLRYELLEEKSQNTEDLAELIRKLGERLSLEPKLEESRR
DNA FID counter: compounds displacing fluorescent DNA intercalator, primary screen, artefact control for HCV NS3 helicase inhibitor project, biochemical, FID fluorescence | DNA fluorescent intercalator displacement | inhibition, % at 7.9 µM | 290,000 compounds, 0.17% hits | AID 1845, 2009; in the data active = inhibition above about 37%;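 also: higher means more ethidium bromide displaced from hairpin DNA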
TRPC4 act: activators of mouse TRPC4 channel, primary screen, Fluo4 calcium, HEK293 TRPC4beta/mu-opioid cells; Short transient receptor potential channel 4 (Mus musculus), Q9QUQ5; Fluo4 calcium fluorescence; stronger effect = higher value; B-score at 10 µM; 310,000 compounds, 0.49% hits;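 active = B-score above 5 SD of library B-scores, and initial fluorescence ratio not above library mean plus 5 SD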;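 also: positive B-score marks a calcium rise read as TRPC4 activation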
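Assay system: HEK293 stable line with TRPC4beta plus mu-opioid receptor. Times: dye 45 min RT, read 110 s. Measured by: kinetic Fluo4 calcium fluorescence. Measure: B score of integrated ratio. Controls: assay buffer as low control, maximal DAMGO as high control.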
TRPC4 PAM: positive allosteric modulators of TRPC4, primary screen, cell-based, mouse TRPC4beta, HEK293 mu-opioid, Fluo-4 calcium. B-score at 10 µM. DAMGO EC20, Fluo-4 Ca2+ flux; stronger effect = higher value. AID 2227, 2009. 310,000 compounds, 0.42% hits. Short transient receptor potential channel 4 (Mus musculus), Q9QUQ5;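 active = B-score of calcium response area above 5 SD of library B-scores, with initial fluorescence ratio within 5 SD of library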
TRPC6 act: mouse TRPC6 channel activators, primary screen, cell-based, HEK293, membrane potential dye; AID 2550, 2010; B-score at 10 µM; HEK293-TRPC6 membrane potential dye fluorescence; stronger effect = higher value; 310,000 compounds, 0.13% hits;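 active = B-score of the integrated fluorescence ratio above library mean plus 3 SD, and starting fluorescence ratio within library mean plus 5 SD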;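 also: higher score means more depolarization so channel activation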
TRPC4 block: inhibitors of mouse TRPC4 channel, primary screen, Fluo4 calcium, HEK293 TRPC4beta/mu-opioid cells; 300,000 compounds, 0.39% hits; AID 2247, 2010; Short transient receptor potential channel 4 (Mus musculus), Q9QUQ5; B-score at 10 µM; DAMGO-evoked Fluo4 calcium flux; stronger effect = lower value;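 active = B-score over 3 SD under the library average, no early fluorescence shift, positive overall ratio signal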
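Signal: kinetic Fluo4 fluorescence imaging of calcium influx. Material: stable TRPC4beta/mu-opioid receptor HEK293 cells. Probe or stimulus: DAMGO in two steps, submaximal then maximal.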
Of the large screens only hits and unclear results are named; the others gave an inactive call.

N#Cc1ccc(OCC(O)CN2CCN(CC(O)COc3ccc(C#N)cc3)CC2)cc1 (configuration not stated)	none
CC(NS(=O)(=O)c1ccc2c(c1)oc(=O)n2C)c1ccccc1 (configuration not stated)	none
O=C(CN(CCc1ccccc1)C(=O)c1csnn1)NCc1ccc(F)cc1	none
Cc1cc(-c2ccc(C)c(S(=O)(=O)NCCCN3CCCCCC3)c2)on1	TRPC4 PAM 10
COc1ccc(Cl)cc1C(=O)NCCN(C)C	TRPC4 PAM 28
COc1ccc(C(CNC(=O)C(=O)Nc2ccc3c(c2)OCO3)N2CCN(C)CC2)cc1 (configuration not stated)	none (no result: DNA FID counter)
CC(=O)N1N=C(c2ccc(Br)cc2)OC1(C)CC(=O)Nc1ccccc1 (configuration not stated)	TRPC4 PAM 15
O=C(COc1ccc(NC(=O)c2ccccc2)cc1)c1ccccc1	none
N#CC1=C(N)Oc2cc(N)ccc2C1c1cccc(F)c1 (configuration not stated)	none
COc1ccc(OC)c(S(=O)(=O)NCCO)c1	none
O=C(COc1coc(CN2CCCc3ccccc32)cc1=O)Nc1ccc([N+](=O)[O-])cc1	none (no result: DNA FID counter)
CCOc1ccccc1NC(=O)CSc1ccc(-c2sc(C)nc2C)nn1	none
Cc1ccc(/C=C(\C#N)C(=O)NCC2CCCO2)o1 (configuration not stated)	TRPC4 act 55
CC1CCc2nc(NC(=O)CN3CCN(c4ccccc4)CC3)sc2C1 (configuration not stated)	none
CCC(C)NC(=O)c1ccc(CN2CCc3ccccc3C2)cc1 (configuration not stated)	none
COC(=O)c1ccc(/C=C2/SC(=S)N(CCC(=O)NCCCN3CCOCC3)C2=O)cc1	none
Cc1cc(Br)ccc1NC(=O)CN(C)C(=O)Cn1c(=O)cnc2ccccc21	none
Cc1ccc(C)c(S(=O)(=O)c2c(C)cc(C)[nH]c2=O)c1	none
CC(OC(=O)/C(C#N)=C/c1ccc(N(C)C)cc1)C(=O)N(C)Cc1ccccc1 (configuration not stated)	none
Cc1cc(Nc2ccccc2)nc2cc(O)ccc12	TRPC4 block -7
C=CCn1c(SCCN2CCCCC2)nc2c1c(=O)[nH]c(=O)n2C	TRPC4 PAM 40
CCN(CC)C1CCN(C(=O)CCn2nnnc2CN2CCOCC2)C1 (configuration not stated)	none
COc1ccccc1CCc1nnc(CCC(=O)NCCCOc2cccnc2)o1	TRPC4 block -6
COc1cccc(COC(=O)C2CCN(S(=O)(=O)c3ccc(C)cc3C)CC2)c1OC	none (no result: DNA FID counter)
COc1ccc(NC(=O)c2oc3ccccc3c2C)cn1	none
Cc1cc2cc(CCNS(=O)(=O)c3ccc(F)cc3)c(=O)[nH]c2cc1C	none
CC1CCCCC1NS(=O)(=O)c1ccc(S(=O)(=O)N2CCCC2)cc1 (configuration not stated)	TRPC4 PAM 49
COc1cc([N+](=O)[O-])cc(/C=C2/SC(=S)N(Cc3ccccc3)C2=O)c1O	TRPC6 inhibitor -6.3, DNA FID counter 41
Cc1oc(-c2cccc(Cl)c2)nc1CN1CCC(C(=O)NCc2ccco2)CC1	none
COc1ccc(CCn2c(=S)[nH]c3cc(C(=O)N4CCOCC4)ccc3c2=O)cc1OC	TRPC4 PAM 20
CCCCn1c(=NC(=O)c2cccnc2)c(C(=O)OCC)cc2c(=O)n3ccccc3nc21	TRPC4 PAM 46
c1ccc(-c2ccc(OCCCNC3CCCC3)cc2)cc1	DNA FID counter 41
CCOc1nc(S(=O)(=O)c2ccc(C)cc2)c(Cl)s1	none
CCCCc1cc(O)c(CCCC)c(O)c1	TRPC4 act 65, TRPC4 PAM 11
COc1cccc(NC(=O)C(=O)NCCCN2CCCC2=O)c1	none (no result: DNA FID counter)
CN(C)CCCN(Cc1cc2cc3c(cc2[nH]c1=O)OCO3)C(=S)NCc1ccco1	TRPC4 block -6
CCOc1ccc(CN2CCN(C(=O)c3ccccc3)CC2)cc1	TRPC4 block -7
CCOc1cccc(CN2CCCC(CCC(=O)NCc3ccccc3F)C2)c1O (configuration not stated)	TRPC4 act 56
NC1=NC[C@H](CC2CCCCC2)N1CCc1cc(C(F)(F)F)cc(C(F)(F)F)c1	TRPC4 act 67 (no result: DNA FID counter)
Cc1cc(C)c(S(=O)(=O)N2CCN(C(=O)CN3C(=O)NC4(CCCC4)C3=O)CC2)c(C)c1	none
NCCc1nnc(SCc2ccccc2)o1	TRPC4 PAM 16
CCOc1ccccc1OCCN1CCC(Cc2ccccc2)CC1	none
CCc1ccc(CNc2ccc3c(c2)ncn3C(C)(C)C)cc1	none
COc1ccc(OCCC(=O)Nc2ccccc2)cc1	none
CC(C)c1ccc(NC2CCCN(C(=O)CCN3CCCCO3)C2)cc1 (configuration not stated)	none
Cc1ccc(C)c(CSc2nnc(CCN)o2)c1	TRPC4 act 81
NS(=O)(=O)c1ccc(CCNC(=O)CN2CCN(Cc3cccc4ccccc34)CC2)cc1	none
Cc1cc(C)c(S(=O)(=O)N2CCN(C)CC2)c(C)c1	TRPC4 PAM 21
CSc1cccc(N2CC(C(=O)N(CC(C)C)c3c(N)n(Cc4ccccc4)c(=O)[nH]c3=O)CC2=O)c1 (configuration not stated)	none (no result: DNA FID counter)
COc1ccccc1C1=NOC(Cn2c(NCCCO)nc3c2c(=O)n(C)c(=O)n3C)C1 (configuration not stated)	none
C#CCOCCOCCOCCNc1nc(N2CCN(C(=O)[C@H](CCCCN)n3cc([C@@H](N)CC(C)C)nn3)CC2)nc(N2CCN(C(=O)[C@H](Cc3cc4ccccc4[nH]3)n3cc([C@@H](N)Cc4ccc(O)cc4)nn3)CC2)n1	DNA FID counter 76.4
O=C(CSc1ccccn1)N1CCN(c2ncc(C(F)(F)F)cc2Cl)CC1	TRPC4 act 49
CCOc1cc(OCC)cc(C(=O)NCCCN2CCOCC2)c1	none
CCCCCCCCCCCC(=O)NC(C(=O)O)C(O)c1ccccc1 (configuration not stated)	TRPC4 block -6
CC1CCCCN1S(=O)(=O)c1ccc(C(=O)N(CCCN(C)C)c2nc3ccc(Br)cc3s2)cc1 (configuration not stated)	DNA FID counter 38.1, TRPC4 act 143
Cc1oc(-c2ccoc2)nc1CN(Cc1ccccc1)CC1CC1	TRPC4 block -9

Bioassay records as filed in PubChem BioAssay.
